Calls of active or inactive are those of the source. No cut-off for these calls is given here.
Columns and labels:
[1] = target: T1, MAO-B (amine oxidase [flavin-containing] B) (Homo sapiens, UniProt P27338); assay: Inhibition of MAOB at 10 uM
T1 sequence (P27338 whole entry): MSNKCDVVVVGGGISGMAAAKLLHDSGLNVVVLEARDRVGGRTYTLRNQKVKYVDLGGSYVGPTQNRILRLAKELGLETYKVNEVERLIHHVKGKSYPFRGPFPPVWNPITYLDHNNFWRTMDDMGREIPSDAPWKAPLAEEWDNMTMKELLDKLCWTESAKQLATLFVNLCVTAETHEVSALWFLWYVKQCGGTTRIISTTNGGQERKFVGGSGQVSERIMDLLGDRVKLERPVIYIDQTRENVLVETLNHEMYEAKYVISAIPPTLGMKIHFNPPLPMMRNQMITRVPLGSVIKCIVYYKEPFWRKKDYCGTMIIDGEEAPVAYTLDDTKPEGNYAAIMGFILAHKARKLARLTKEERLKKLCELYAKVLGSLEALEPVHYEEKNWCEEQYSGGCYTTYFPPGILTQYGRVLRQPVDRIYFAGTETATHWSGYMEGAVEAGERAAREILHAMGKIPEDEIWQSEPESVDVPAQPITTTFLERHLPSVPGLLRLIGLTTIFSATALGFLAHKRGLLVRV
Method in brief: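 Radioligand binding panel. Values are average percentages of inhibition of specific binding, measured against potent standard ligands for each target.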

[2] = target: Melanocortin receptor 4 (Homo sapiens) (UniProt P32245); assay: Inhibition of radioligand binding to MC4R at 10 uM
Chain of Melanocortin receptor 4 (Homo sapiens) (P32245 whole entry): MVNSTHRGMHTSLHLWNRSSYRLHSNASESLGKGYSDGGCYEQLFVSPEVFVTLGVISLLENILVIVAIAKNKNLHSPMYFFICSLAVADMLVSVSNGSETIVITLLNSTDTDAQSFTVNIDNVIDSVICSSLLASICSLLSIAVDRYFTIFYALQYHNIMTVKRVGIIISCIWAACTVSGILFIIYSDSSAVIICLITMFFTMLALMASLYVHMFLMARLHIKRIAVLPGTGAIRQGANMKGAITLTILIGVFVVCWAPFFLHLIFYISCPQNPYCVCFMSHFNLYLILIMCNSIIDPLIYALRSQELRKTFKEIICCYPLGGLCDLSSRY

[3] = target: Kappa-type opioid receptor (Homo sapiens) (UniProt P41145); assay: Inhibition of radioligand binding to KOP receptor at 10 uM
Chain of Kappa-type opioid receptor (Homo sapiens) (P41145 whole entry): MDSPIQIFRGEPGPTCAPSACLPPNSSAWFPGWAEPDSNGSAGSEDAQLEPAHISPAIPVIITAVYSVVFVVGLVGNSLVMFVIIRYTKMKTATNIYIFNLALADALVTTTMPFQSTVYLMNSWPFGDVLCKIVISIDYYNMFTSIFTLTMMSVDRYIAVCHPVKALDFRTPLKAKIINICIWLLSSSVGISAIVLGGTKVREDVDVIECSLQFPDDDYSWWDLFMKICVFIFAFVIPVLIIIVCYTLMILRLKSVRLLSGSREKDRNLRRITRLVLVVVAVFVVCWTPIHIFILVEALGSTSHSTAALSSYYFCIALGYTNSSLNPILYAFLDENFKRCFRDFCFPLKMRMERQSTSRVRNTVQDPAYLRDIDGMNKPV
Method in brief: (§1)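 Part of an in vitro radioligand binding panel. Each target was tested against a potent standard radioligand for that site. The read-out was percent inhibition of specific binding, reported as an average value.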

[4] = target: T2, Muscarinic acetylcholine receptor M5 (Homo sapiens) (UniProt P08912); assay: Inhibition of radioligand binding to muscarinic M5 receptor at 10 uM; method in brief: as §1
T2 sequence (whole entry): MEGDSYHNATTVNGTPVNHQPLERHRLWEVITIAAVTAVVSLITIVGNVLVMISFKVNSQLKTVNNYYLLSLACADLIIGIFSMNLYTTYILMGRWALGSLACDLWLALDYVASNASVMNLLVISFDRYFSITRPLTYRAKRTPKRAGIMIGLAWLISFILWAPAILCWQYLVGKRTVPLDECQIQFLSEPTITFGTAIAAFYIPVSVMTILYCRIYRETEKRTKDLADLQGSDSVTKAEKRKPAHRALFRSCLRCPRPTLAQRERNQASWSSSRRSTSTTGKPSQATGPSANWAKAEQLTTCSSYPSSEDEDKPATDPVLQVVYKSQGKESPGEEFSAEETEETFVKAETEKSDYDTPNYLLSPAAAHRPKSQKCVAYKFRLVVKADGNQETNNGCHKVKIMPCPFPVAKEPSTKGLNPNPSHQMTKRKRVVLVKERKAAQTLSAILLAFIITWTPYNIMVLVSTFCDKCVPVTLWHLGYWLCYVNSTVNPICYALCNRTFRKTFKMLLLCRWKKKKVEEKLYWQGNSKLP

[5] = target: Muscarinic acetylcholine receptor M3 (Homo sapiens) (UniProt P20309); assay: Inhibition of radioligand binding to muscarinic M3 receptor at 10 uM; method in brief: as §1
Chain of Muscarinic acetylcholine receptor M3 (Homo sapiens) (P20309 whole entry, looked up): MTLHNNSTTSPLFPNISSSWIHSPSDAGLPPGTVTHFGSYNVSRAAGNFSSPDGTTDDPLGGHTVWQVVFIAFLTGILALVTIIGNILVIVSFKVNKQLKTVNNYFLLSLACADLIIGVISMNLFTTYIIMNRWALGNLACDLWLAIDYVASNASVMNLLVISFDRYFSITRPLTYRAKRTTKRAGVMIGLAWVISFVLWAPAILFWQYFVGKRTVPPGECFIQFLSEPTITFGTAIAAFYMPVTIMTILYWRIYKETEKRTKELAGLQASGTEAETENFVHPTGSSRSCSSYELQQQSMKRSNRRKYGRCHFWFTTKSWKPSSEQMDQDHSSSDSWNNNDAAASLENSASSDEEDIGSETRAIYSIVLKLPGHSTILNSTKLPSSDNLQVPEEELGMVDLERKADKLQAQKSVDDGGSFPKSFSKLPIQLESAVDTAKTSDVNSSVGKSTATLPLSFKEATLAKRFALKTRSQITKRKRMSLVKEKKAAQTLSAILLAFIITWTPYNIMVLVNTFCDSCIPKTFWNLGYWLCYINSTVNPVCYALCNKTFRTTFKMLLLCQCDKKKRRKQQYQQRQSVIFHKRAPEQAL

[6] = target: D(2) dopamine receptor (Homo sapiens) (UniProt P14416); assay: Inhibition of radioligand binding to D2L receptor at 10 uM; method in brief: as §1
Chain of D(2) dopamine receptor (Homo sapiens) (P14416 whole entry): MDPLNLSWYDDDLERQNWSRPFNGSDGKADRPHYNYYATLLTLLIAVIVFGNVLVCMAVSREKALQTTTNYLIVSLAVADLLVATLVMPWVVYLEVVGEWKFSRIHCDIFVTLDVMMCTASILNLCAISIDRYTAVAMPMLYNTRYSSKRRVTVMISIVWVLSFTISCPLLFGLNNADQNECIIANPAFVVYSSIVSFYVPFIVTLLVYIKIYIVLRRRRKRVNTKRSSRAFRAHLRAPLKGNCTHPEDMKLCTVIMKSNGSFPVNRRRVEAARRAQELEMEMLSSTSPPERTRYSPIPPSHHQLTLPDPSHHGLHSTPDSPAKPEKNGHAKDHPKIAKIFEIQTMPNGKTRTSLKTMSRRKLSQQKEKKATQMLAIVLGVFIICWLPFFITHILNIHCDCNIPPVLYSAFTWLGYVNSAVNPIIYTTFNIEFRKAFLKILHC

[7] = target: T3, Nischarin (Homo sapiens, UniProt Q9Y2I1); assay: Inhibition of radioligand binding to imidazole receptor 1
T3 sequence (Q9Y2I1 whole entry): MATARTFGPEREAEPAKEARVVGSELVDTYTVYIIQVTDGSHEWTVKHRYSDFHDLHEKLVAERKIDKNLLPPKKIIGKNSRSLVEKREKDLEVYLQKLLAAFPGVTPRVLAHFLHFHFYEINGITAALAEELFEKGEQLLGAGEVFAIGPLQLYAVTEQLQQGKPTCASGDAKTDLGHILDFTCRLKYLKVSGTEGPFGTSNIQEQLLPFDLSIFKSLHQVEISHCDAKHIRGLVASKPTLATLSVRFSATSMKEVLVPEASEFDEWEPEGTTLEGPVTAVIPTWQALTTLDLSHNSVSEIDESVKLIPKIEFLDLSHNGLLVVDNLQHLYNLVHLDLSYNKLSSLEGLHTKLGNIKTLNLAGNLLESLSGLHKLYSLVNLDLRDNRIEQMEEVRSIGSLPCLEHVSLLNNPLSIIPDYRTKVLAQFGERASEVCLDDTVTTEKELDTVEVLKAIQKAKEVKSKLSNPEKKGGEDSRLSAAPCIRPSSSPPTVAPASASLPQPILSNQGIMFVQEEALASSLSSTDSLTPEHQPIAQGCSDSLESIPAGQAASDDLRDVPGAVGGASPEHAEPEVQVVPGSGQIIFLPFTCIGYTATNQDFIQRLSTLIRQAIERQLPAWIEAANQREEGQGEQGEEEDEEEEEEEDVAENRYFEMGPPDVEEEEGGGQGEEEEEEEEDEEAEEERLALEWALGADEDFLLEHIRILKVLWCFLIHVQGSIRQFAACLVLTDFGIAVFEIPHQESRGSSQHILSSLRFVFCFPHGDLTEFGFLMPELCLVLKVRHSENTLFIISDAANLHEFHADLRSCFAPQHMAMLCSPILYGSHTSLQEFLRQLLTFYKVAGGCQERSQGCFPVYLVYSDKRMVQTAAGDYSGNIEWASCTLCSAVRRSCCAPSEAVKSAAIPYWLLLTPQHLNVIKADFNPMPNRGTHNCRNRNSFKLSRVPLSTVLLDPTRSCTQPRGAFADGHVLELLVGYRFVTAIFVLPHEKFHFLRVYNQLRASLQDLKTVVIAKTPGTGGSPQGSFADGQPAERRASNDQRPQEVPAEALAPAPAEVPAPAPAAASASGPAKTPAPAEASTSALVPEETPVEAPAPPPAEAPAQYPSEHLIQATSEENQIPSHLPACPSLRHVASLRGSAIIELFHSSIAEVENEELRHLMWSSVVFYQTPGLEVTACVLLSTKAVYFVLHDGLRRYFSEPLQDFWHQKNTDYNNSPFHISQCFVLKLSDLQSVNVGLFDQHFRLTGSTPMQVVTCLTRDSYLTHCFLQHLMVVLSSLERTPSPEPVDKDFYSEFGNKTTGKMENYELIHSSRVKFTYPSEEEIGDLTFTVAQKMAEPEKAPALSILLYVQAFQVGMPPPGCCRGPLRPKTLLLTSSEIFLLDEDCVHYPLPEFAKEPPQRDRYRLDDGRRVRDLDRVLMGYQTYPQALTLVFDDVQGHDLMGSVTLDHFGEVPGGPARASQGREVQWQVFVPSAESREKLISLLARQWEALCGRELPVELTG

[8] = target: T3, Nischarin; assay: Inhibition of radioligand binding to imidazole receptor 1 at 10 uM
[9] = species: Rattus norvegicus; assay: Displacement of [3H]idazoxan from rat cerebral cortex imidazole receptor 2 at 10 uM in presence of 1 uM yohimbine; assay type: tissue-based
[10] = test system: Hippocampal neuron; assay: Neuroprotective activity in mouse hippocampal neurons assessed as Abeta-induced neuronal apoptosis at 30 uM pre-incubated for 4 hrs before Abeta challenge for 72 hrs by TUNEL assay (reference value: 100%); assay type: functional; settings: Hippocampus
Method in brief: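 Aggregated Aβ (20 μM, 72 h) was applied to primary mouse hippocampal neurons with or without compound at 30 μM. Apoptosis was scored by TUNEL as the percentage of positive nuclei among total nuclei, referred to Aβ alone (100%). Medium-only cells were the negative control and DNase the positive control. n = 4, mean ± SEM, two-tailed Student's test.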

[11] = target: T4, 5-hydroxytryptamine receptor 1A (Homo sapiens) (UniProt P08908); assay: Inhibition of radioligand binding to 5HT1A at 10 uM; method in brief: as §1
T4 sequence (whole entry): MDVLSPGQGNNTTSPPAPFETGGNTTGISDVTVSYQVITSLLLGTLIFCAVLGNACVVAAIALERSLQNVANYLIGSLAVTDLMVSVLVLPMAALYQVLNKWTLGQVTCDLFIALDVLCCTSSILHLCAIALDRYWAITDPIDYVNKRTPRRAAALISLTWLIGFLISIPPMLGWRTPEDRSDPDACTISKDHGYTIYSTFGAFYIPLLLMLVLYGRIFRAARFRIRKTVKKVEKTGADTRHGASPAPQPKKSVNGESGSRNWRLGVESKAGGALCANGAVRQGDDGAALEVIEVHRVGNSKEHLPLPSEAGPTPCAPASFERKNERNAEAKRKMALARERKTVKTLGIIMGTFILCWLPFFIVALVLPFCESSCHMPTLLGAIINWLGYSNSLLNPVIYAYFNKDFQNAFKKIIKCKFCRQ

Row | SMILES | inhibition at 10 µM [1] [%] | inhibition [2] [%] | inhibition [3] [%] | inhibition [4] [%] | inhibition [5] [%] | inhibition [6] [%] | Ki [7] [µM] | inhibition [8] [%] | inhibition [9] [%] | Activity [10] | inhibition [11] [%]
1 | CN(C)C(CN)c1ccccc1Cl (stereo unspecified) | < 20 | < 20 | < 20 | < 20 | < 20 | < 20 | 5.2 | < 20 | 43 | Active | < 20
2 | CN1CCNC(c2ccccc2)C1 (stereo unspecified) | < 20 | < 20 | < 20 | < 20 | < 20 | < 20 | – | 36 | 41 | Active | < 20
3 | NCC12CCC3CC(CC3C1)C2 (stereo unspecified) | < 20 | < 20 | < 20 | < 20 | < 20 | < 20 | – | < 20 | 34 | Active | < 20

Source: ChEMBL document CHEMBL2176910, “Identification of small molecule inhibitors of amyloid β-induced neuronal apoptosis acting through the imidazoline I(2) receptor” (J Med Chem, 2012)
